# Measured values taken from ChEMBL document CHEMBL1938335, “2-(4-Methylsulfonylaminophenyl) propanamide TRPV1 antagonists: Structure-activity relationships in the B and C-regions” (Bioorg Med Chem, 2012).
# Key:
# [1] = target: T1, Transient receptor potential cation channel subfamily V member 1 (Rattus norvegicus, UniProt O35433); experiment: Displacement of [3H]RTX from rat TRPV1 expressed in CHO cells; format: cell-based
# Outline: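 Competitive binding against [3H]RTX on rat TRPV1 heterologously expressed in CHO cells. Affinity reported as Ki (nM). Values are mean ± SEM from 3 or more experiments.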
# [2] = target: T1, Transient receptor potential cation channel subfamily V member 1; experiment: Agonist activity at rat TRPV1 expressed in CHO cells by 45Ca2+ uptake assay; format: functional, cell-based
# [3] = target: T1, Transient receptor potential cation channel subfamily V member 1; experiment: Antagonist activity at rat TRPV1 expressed in CHO cells by 45Ca2+ uptake assay
# T1 sequence (O35433 whole entry): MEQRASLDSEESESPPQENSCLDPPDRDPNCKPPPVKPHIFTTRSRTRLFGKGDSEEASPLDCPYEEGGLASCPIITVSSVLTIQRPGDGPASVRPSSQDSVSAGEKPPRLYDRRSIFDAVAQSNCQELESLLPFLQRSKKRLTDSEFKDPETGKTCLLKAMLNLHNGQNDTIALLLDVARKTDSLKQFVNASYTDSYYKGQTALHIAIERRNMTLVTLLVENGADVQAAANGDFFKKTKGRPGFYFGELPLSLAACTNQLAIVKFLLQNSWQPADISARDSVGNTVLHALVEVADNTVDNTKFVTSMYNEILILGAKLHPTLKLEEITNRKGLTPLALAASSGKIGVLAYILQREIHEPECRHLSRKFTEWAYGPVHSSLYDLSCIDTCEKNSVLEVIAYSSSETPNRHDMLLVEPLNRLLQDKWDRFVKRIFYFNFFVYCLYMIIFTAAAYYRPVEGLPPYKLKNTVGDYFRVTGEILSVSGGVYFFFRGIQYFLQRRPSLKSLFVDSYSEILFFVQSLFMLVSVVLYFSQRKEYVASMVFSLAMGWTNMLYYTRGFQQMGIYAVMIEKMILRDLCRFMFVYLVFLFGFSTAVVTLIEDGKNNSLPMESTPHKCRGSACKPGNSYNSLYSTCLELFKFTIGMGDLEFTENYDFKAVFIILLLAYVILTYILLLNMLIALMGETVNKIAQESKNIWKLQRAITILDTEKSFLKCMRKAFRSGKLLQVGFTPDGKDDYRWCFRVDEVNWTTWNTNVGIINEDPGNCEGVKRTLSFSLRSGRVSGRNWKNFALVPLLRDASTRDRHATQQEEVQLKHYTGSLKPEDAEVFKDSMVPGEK
Ki ([1]; read-out: Ki),EC50 [2],Ki [3],Ki ([1]; cho),SMILES
,Not Active,,,COc1cc(C2(C(=O)NCc3ccc(C(C)(C)C)cc3)CC2)ccc1NS(C)(=O)=O
,Not Active,,,CC(NC(=O)/C=C/c1ccc(C(C)(C)C)cc1)c1ccc(NS(C)(=O)=O)c(F)c1 (centres undefined)
,Not Active,,,CC(C(=O)NCc1ccc(Cl)cc1)c1ccc(NS(C)(=O)=O)c(F)c1 (centres undefined)
412 nM,Not Active,250 nM,,CC(C(=O)NCc1ccc(Br)cc1)c1ccc(NS(C)(=O)=O)c(F)c1 (centres undefined)
,Not Active,,,CC(C(=O)NCc1ccc(C(F)(F)F)cc1)c1ccc(NS(C)(=O)=O)c(F)c1 (centres undefined)
7800 nM,Not Active,5350 nM,,COc1ccc(CNC(=O)C(C)c2ccc(NS(C)(=O)=O)c(F)c2)cc1 (centres undefined)
162 nM,Not Active,15 nM,,CC(C(=O)NCc1ccc(C2C=CCC2)cc1)c1ccc(NS(C)(=O)=O)c(F)c1 (centres undefined)
,Not Active,,,CC(C(=O)NCc1ccc(-c2ccccc2)cc1)c1ccc(NS(C)(=O)=O)c(F)c1 (centres undefined)
,Not Active,,,CC(C(=O)NCCc1ccc(C(C)(C)C)cc1)c1ccc(NS(C)(=O)=O)c(F)c1 (centres undefined)
,Not Active,,,Cc1ccc(/C=C/CNC(=O)C(C)c2ccc(NS(C)(=O)=O)c(F)c2)cc1C (centres undefined)
130 nM,Not Active,,,CC(C(=O)NCCC(c1ccccc1)c1ccccc1)c1ccc(NS(C)(=O)=O)c(F)c1 (centres undefined)
188 nM,Not Active,148 nM,,CC(C(=O)NCC1CC1(c1ccccc1)c1ccccc1)c1ccc(NS(C)(=O)=O)c(F)c1 (centres undefined)
115 nM,Not Active,47 nM,,CC(C(=O)NCCN(c1ccccc1)c1ccccc1)c1ccc(NS(C)(=O)=O)c(F)c1 (centres undefined)
96 nM,Not Active,32.1 nM,,Cc1ccc(C(CCNC(=O)C(C)c2ccc(NS(C)(=O)=O)c(F)c2)c2ccc(C)cc2)cc1 (centres undefined)
29.6 nM,Not Active,24.5 nM,,CC(C(=O)NCC=C(c1ccc(Cl)cc1)c1ccc(Cl)cc1)c1ccc(NS(C)(=O)=O)c(F)c1 (centres undefined)
121 nM,Not Active,31 nM,,Cc1ccc(C(CCNC(=O)C(C)c2ccc(NS(C)(=O)=O)c(F)c2)c2ccc(F)cc2)cc1 (centres undefined)
,Not Active,,,CC(C(=O)NCC=C1c2ccccc2CCc2ccccc21)c1ccc(NS(C)(=O)=O)c(F)c1 (centres undefined)
117 nM,Not Active,163 nM,,CC(C(=O)NCC=C1c2ccccc2C=Cc2ccccc21)c1ccc(NS(C)(=O)=O)c(F)c1 (centres undefined)

# Second part, the compound before the results:
SMILES,Ki ([1]; read-out: Ki),EC50 [2],Ki [3],Ki ([1]; cho)
CC(C)(C)c1ccc(CNC(=O)C(C)(C)c2ccc(NS(C)(=O)=O)cc2)cc1,430 nM,Not Active,,
CC(C)(C)c1ccc(CNC(=O)C2(c3ccc(NS(C)(=O)=O)cc3)CC2)cc1,,Not Active,,
CC(C)(C)c1ccc(CNC(=O)C(C)(C)c2ccc(NS(C)(=O)=O)c(F)c2)cc1,,Not Active,,
COc1cc(C(C)(C)C(=O)NCc2ccc(C(C)(C)C)cc2)ccc1NS(C)(=O)=O,414 nM,Not Active,707 nM,
CC(C)(C)c1ccc(CNC(=O)C2(c3ccc(NS(C)(=O)=O)c(F)c3)CC2)cc1,,Not Active,,Not Active
CC(NC(=O)Cc1ccc(C(C)(C)C)cc1)c1ccc(NS(C)(=O)=O)c(F)c1 (centres undefined),2100 nM,Not Active,,
CC(NC(=O)CCc1ccc(C(C)(C)C)cc1)c1ccc(NS(C)(=O)=O)c(F)c1 (centres undefined),,Not Active,,
CC(C(=O)NCc1ccc(I)cc1)c1ccc(NS(C)(=O)=O)c(F)c1 (centres undefined),502 nM,Not Active,107 nM,
CC(C(=O)NCc1ccc(Cl)c(Cl)c1)c1ccc(NS(C)(=O)=O)c(F)c1 (centres undefined),,Not Active,,
Cc1ccc(CNC(=O)C(C)c2ccc(NS(C)(=O)=O)c(F)c2)cc1 (centres undefined),3100 nM,Not Active,930 nM,
CC(C)c1ccc(CNC(=O)C(C)c2ccc(NS(C)(=O)=O)c(F)c2)cc1 (centres undefined),,Not Active,,
CC(C(=O)NCc1ccc(C2CC2)cc1)c1ccc(NS(C)(=O)=O)c(F)c1 (centres undefined),411 nM,Not Active,55.5 nM,
CC(C(=O)NCc1ccc(C2CCCC2)cc1)c1ccc(NS(C)(=O)=O)c(F)c1 (centres undefined),93 nM,Not Active,20.8 nM,
CC(C(=O)NCc1ccc(C2CCCCC2)cc1)c1ccc(NS(C)(=O)=O)c(F)c1 (centres undefined),138 nM,Not Active,43 nM,
CC(C(=O)NCc1ccc(C(C)(C)C)cc1Br)c1ccc(NS(C)(=O)=O)c(F)c1 (centres undefined),47 nM,Not Active,12.7 nM,
CC(C(=O)NCc1ccc(C(C)(C)C)cc1C#N)c1ccc(NS(C)(=O)=O)c(F)c1 (centres undefined),44 nM,Not Active,40 nM,
CC(C(=O)NC1CCCc2ccccc21)c1ccc(NS(C)(=O)=O)c(F)c1 (centres undefined),,Not Active,,
Cc1ccc(CCCNC(=O)[C@H](C)c2ccc(NS(C)(=O)=O)c(F)c2)cc1C,,Not Active,,
Cc1ccc(CCCNC(=O)[C@@H](C)c2ccc(NS(C)(=O)=O)c(F)c2)cc1C,257 nM,Not Active,,
CC(C(=O)NC/C=C/c1ccc(Cl)cc1)c1ccc(NS(C)(=O)=O)c(F)c1 (centres undefined),,Not Active,,
CC(C(=O)NOCc1ccccc1)c1ccc(NS(C)(=O)=O)c(F)c1 (centres undefined),,Not Active,,
CC(C(=O)NC(c1ccccc1)c1ccccc1)c1ccc(NS(C)(=O)=O)c(F)c1 (centres undefined),,Not Active,,
CC(C(=O)NCC(c1ccccc1)c1ccccc1)c1ccc(NS(C)(=O)=O)c(F)c1 (centres undefined),,Not Active,,
Cc1ccc(C(=CCNC(=O)C(C)c2ccc(NS(C)(=O)=O)c(F)c2)c2ccc(C)cc2)cc1 (centres undefined),30.9 nM,Not Active,,
CC(C(=O)NCCC(c1ccc(F)cc1)c1ccc(F)cc1)c1ccc(NS(C)(=O)=O)c(F)c1 (centres undefined),79 nM,Not Active,24.8 nM,
CC(C(=O)NCC=C(c1ccc(F)cc1)c1ccc(F)cc1)c1ccc(NS(C)(=O)=O)c(F)c1 (centres undefined),,Not Active,,
Cc1ccc(CCCNC(=O)C(C)c2ccc(NS(C)(=O)=O)c(F)c2)cc1C (racemic),413 nM,Not Active,97 nM,
